≈ marks a conversion by molar mass, not a printed value.
Key:
[1] = system: Mycobacterium tuberculosis; assay: Antibacterial activity against non-replicating Mycobacterium tuberculosis H37Rv after 5 days under hypoxic condition by resazurin dye-based fluorescence assay; type: functional; details: 120 h
How it was run: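 Same H37Rv inoculum (OD600 0.001, ~2 x 10^4 CFU/mL) in 7H9S with serially diluted compound. Plates held 5 days at 0.1% oxygen, then resazurin plus Tween-80 added.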

[2] = system: Mycobacterium tuberculosis; assay: Antibacterial activity against Mycobacterium tuberculosis H37Rv after 5 days under normoxic condition by resazurin dye-based fluorescence assay; type: functional, organism-based
How it was run: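 H37Rv grown in 7H9/ADC/glycerol/Tyloxapol to mid-exponential phase, diluted to OD600 0.001 (~2 x 10^4 CFU/mL) in 7H9S with serially diluted compound. Incubated 5 days at 37 °C, then resazurin and Tween-80 added. Fluorescence (ex 530/em 590 nm) read after 24 h, normalised to no-drug and no-bacteria wells.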

Giardia intestinalis [3] = assay: Antiparasitic activity against Giardia lamblia WB trophozoites after 24 to 48 hrs by CellTiter-Glo luminescent cell viability assay; details: Giardia duodenalis
[4] = buffer, 24 h, 200 µM
Entamoeba histolytica [5] = assay: Antiparasitic activity against Entamoeba histolytica HM-1:IMSS trophozoites after 24 to 48 hrs by CellTiter-Glo luminescent cell viability assay; type: functional, organism-based
How it was run: (§1)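 Axenic trophozoites were kept in TYI-S-33 with penicillin (100 U/mL) and streptomycin (100 µg/mL) and harvested in log phase. 5000 parasites per well were exposed to a final 8-point two-fold series of 0.39–50 µM, from 10 mM DMSO stocks. Plates were incubated 24–48 h at 37 °C under anaerobic conditions. ATP luminescence viability was read in triplicate. Percent inhibition is given at the highest concentration tested.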

[6] = buffer, pH 7.4, 24 h, 200 µM
physchem [7] = details: PBS, pH 7.4
[8] = system: Trypanosoma brucei brucei; assay: Antiparasitic activity against bloodstream form of Trypanosoma brucei brucei strain 427 after 48 hrs by resazurin dye-based assay; type: functional, organism-based; details: strain 427, 48 h
[9] = Apparent permeability across apical to basolateral side in human Caco2 cells assessed as mean drug recovery at 2 uM after 2 hrs by lucifer yellow dye-based LC-MS/MS analysis; details: caco-2, 2 h
[10] = Apparent permeability across basolateral to apical side in human Caco2 cells assessed as mean drug recovery at 2 uM after 2 hrs by lucifer yellow dye-based LC-MS/MS analysis; details: Caco-2
physchem [11] = details: water
Entamoeba histolytica [12] = assay: Antiparasitic activity against Entamoeba histolytica HM-1:IMSS trophozoites assessed as inhibition of parasitic growth at 50 uM after 24 to 48 hrs by CellTiter-Glo luminescent cell viability assay relative to control; type: functional; details: read-out: GI; how it was run: as §1
[13] = Metabolic stability in human liver microsomes assessed as parent compound remaining at 3 uM after 2 hrs by LC-MS/MS analysis
[14] = Metabolic stability in CD-1 mouse liver microsomes assessed as parent compound remaining at 3 uM after 2 hrs by LC-MS/MS analysis
[15] = Metabolic stability in CD-1 mouse plasma assessed as parent compound remaining at 3 uM after 2 hrs by LC-MS/MS analysis
[16] = Metabolic stability in human plasma assessed as parent compound remaining at 3 uM after 2 hrs by LC-MS/MS analysis
Clostridioides difficile = assay: Antibacterial activity against Clostridium difficile 630 ATCC BAA-1382 by broth microdilution assay; type: functional
How it was run: (§2)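 Broth microdilution run essentially per an earlier report. MIC taken as the lowest concentration with no visible growth. Replicates typically agreed within one 2-fold dilution. The median MIC is reported, with a range where the median fell between two tested concentrations.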

[17] = Apparent permeability across apical to basolateral side in human Caco2 cells at 2 uM after 2 hrs by lucifer yellow dye-based LC-MS/MS analysis; details: caco-2, 2 h
[18] = Protein binding in human plasma at 5 uM after 30 mins by LC-MS/MS analysis based ultrafiltration method; details: 0.5 h
[19] = Apparent permeability across basolateral to apical side in human Caco2 cells at 2 uM after 2 hrs by lucifer yellow dye-based LC-MS/MS analysis; details: caco-2, 2 h
[20] = system: Trypanosoma brucei brucei; assay: Antiparasitic activity against bloodstream form of Trypanosoma brucei brucei strain 427 assessed as inhibition of parasitic growth at 40 uM after 48 hrs by resazurin dye-based assay relative to control; type: functional; details: strain 427, 48 h, read-out: GI
Giardia intestinalis [21] = assay: Antiparasitic activity against Giardia lamblia WB trophozoites assessed as inhibition of parasitic growth at 50 uM after 24 to 48 hrs by CellTiter-Glo luminescent cell viability assay relative to control; type: functional; details: Giardia duodenalis, read-out: GI; how it was run: as §1
Escherichia coli = assay: Antibacterial activity against Escherichia coli ATCC 25922 by broth microdilution assay; type: functional; how it was run: as §2
Pseudomonas aeruginosa = assay: Antibacterial activity against Pseudomonas aeruginosa ATCC 27853 by broth microdilution assay; type: functional; how it was run: as §2
Cryptococcus neoformans = assay: Antifungal activity against Cryptococcus neoformans H99 ATCC […] broth microdilution assay; type: functional; details: var. grubii H99 ATCC 208821; how it was run: as §2
HepG2 = assay: Cytotoxicity against human HepG2 cells after 24 hrs by resazurin dye-based fluorescence assay; type: cell-based; details: hepg2, 24 h
How it was run: (§3)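 HEK293 (3000/well) and HepG2 (5000/well) were grown 24 h in DMEM with 10% FBS at 37 °C, 5% CO2. Cells were then exposed 24 h to a dilution series up to 100 µM (0.5% DMSO). 5 µM resazurin was added for 2 h, read at ex 560/em 590. 1% Triton X-100 served as lysis control. CC50 was derived from the curves.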

HEK293 = assay: Cytotoxicity against HEK293 cells after 24 hrs by resazurin dye-based fluorescence assay; type: cell-based; details: human, hek293, 24 h; how it was run: as §3
Acinetobacter baumannii = assay: Antibacterial activity against Acinetobacter baumannii ATCC 19606 by broth microdilution assay; type: functional; details: ATCC 19606 = CIP 70.34 = JCM 6841; how it was run: as §2
Klebsiella pneumoniae = assay: Antibacterial activity against Klebsiella pneumoniae 700603 by broth microdilution assay; type: functional; how it was run: as §2
Staphylococcus aureus = assay: Antibacterial activity against methicillin-resistant Staphylococcus aureus ATCC […] by broth microdilution assay; type: functional
Candida albicans = assay: Antifungal activity against Candida albicans ATCC 90028 by broth microdilution assay; type: functional; how it was run: as §2

Structure (SMILES)	MIC [1] [µg/mL]	MIC [2] [µg/mL]	IC50 (Giardia intestinalis [3]) [µM]	IC50 (Giardia intestinalis [3]; read-out: pIC50 (converted)) [µM]	log(Kinetic_solubility) [4]	IC50 (Entamoeba histolytica [5]; read-out: IC50) [µM]	IC50 (Entamoeba histolytica [5]; read-out: pIC50 (converted)) [µM]	log(Kinetic_solubility) [6]	solubility kinetic at 24 h, 200 µM (physchem [7]) [µM]	IC50 ([8]; read-out: IC50) [µM]	IC50 ([8]; read-out: pIC50 (converted)) [µM]	Stability [13] [%]	Stability [14] [%]	Stability [15] [%]	Stability [16] [%]	PPB [18] [%]	further results
Cc1ccc(Cn2c(C)c(C)n3cc([N+](=O)[O-])nc3c2=O)cc1	4 (≈ 12.8 µM)	2 (≈ 6.4 µM)	5.2	5.01	< -5	33	31.6	< -5	< 10	0.25	0.251						
C[C@H]1O[C@@H](O[C@H]2[C@@H](O)C[C@H](O[C@H]3[C@@H](O)C[C@H](O[C@H]4CC[C@@]5(C)[C@H](CC[C@@H]6[C@@H]5C[C@@H](O)[C@]5(C)[C@@H](C7=CC(=O)OC7)CC[C@]65O)C4)O[C@@H]3C)O[C@@H]2C)C[C@H](O)[C@@H]1O [DIGOXIN]																	Drug recovery [9]: < 72%; recovery at 2 h, 2 µM [10]: 88%
CC(=O)OCCn1c(C)cn2cc([N+](=O)[O-])nc2c1=O	> 32	>32	50	50.1	> -4			> -4	100 to 200 (≈ 28 to 56 µg/mL)	0.65	0.631						solubility kinetic at 24 h, 200 µM (physchem [11]): 100 to 200 µM (≈ 28 to 56 µg/mL); inhibition of growth at 50 µM (Entamoeba histolytica [12]): 41%
O=c1c2nc([N+](=O)[O-])cn2ccn1Cc1ccc(OC(F)(F)F)cc1												> 99	> 99	> 99	> 99	98	Drug recovery [9]: 83%; recovery at 2 h, 2 µM [10]: 97%; MIC (Clostridioides difficile): > 64 µg/mL; Papp [17]: 25 ×10⁻⁶ cm/s; Papp [19]: 22 ×10⁻⁶ cm/s
Cc1cn2cc([N+](=O)[O-])nc2c(OCCO)n1	> 32					> 50	> 50.1										inhibition of growth at 40 µM [20]: 56%; inhibition of growth at 50 µM (Giardia intestinalis [21]): 80%
Cc1cn2cc([N+](=O)[O-])nc2c(OCc2ccc(OC(F)(F)F)cc2)n1	> 32	>32	7.4	7.94		9.5	10			> 40	> 39.8	69	7.9	> 99	94	> 99	
O=c1c2nc([N+](=O)[O-])cn2ccn1Cc1ccc(F)cc1	2 (≈ 6.94 µM)	1 (≈ 3.47 µM)	6.4	6.31		> 50				2.9	3.16	99	> 99	> 99	98	82	MIC (Escherichia coli): > 32 µg/mL; MIC (Pseudomonas aeruginosa): > 32 µg/mL; MIC (Cryptococcus neoformans): > 32 µg/mL; CC50 (HepG2): > 100 µM; CC50 (HEK293): > 100 µM; MIC (Acinetobacter baumannii): > 32 µg/mL; MIC (Klebsiella pneumoniae): > 32 µg/mL; MIC (Staphylococcus aureus): > 32 µg/mL; MIC (Clostridioides difficile): > 64 µg/mL; MIC (Candida albicans): > 32 µg/mL
CC(=O)OCCn1c(-c2ccccc2)cn2cc([N+](=O)[O-])nc2c1=O	> 32		11	10	> -4	34	31.6	> -4	> 100	0.86	0.794						solubility kinetic at 24 h, 200 µM (physchem [11]): > 100 µM

Reference: ChEMBL document CHEMBL4382237, “Design, Synthesis, and Biological Evaluation of 2-Nitroimidazopyrazin-one/-es with Antitubercular and Antiparasitic Activity” (J Med Chem, 2018)
